Measured values: PMC6396672 (OncoTargets and therapy, 2019)
Read-outs that look alike come from different tables or passages of the source.

What was measured:
[1] = system: L-02 cells; assay: MTT assay, cell survival; type: cell-based
Procedure, shortened: (§1)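 Compounds were dissolved in DMSO and diluted in DMEM. Cells were treated at 0.01, 0.03, 0.1, 0.3, 1, 3 and 10 μmol/L, and viability was read by MTT. Inhibition rates were calculated, and IC25, IC50 and ICmax were derived by curve fitting.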

[2] = system: EMT-related genes in MHCC97-H cells; assay: qPCR of EMT-related genes; type: cell-based; details: ARQ-197 at IC25 concentration
Procedure, shortened: (§2)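 Total RNA from treated HCC cells was extracted and reverse transcribed. Target mRNAs were measured by real-time qPCR with gene-specific primers and normalised to β-actin mRNA. EMT targets were E-cadherin, N-cadherin and vimentin; MDR targets were CYP3A4, MDR-1 and UGT1A9.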

[3] = system: HepG2 cells; assay: MTT assay, cell survival; type: cell-based; details: for IC50: Homo sapiens
Procedure, shortened: as §1

[4] = system: LM-3 cells; assay: MTT assay, cell survival; type: cell-based
Procedure, shortened: as §1

[5] = system: PXR; details: MHCC97-H cells, dose-dependent
[6] = system: ETS-1; assay: Gene reporter luciferase assay EBS-Luc; type: cell-based; details: MHCC97-H cells, dose-dependent
[7] = system: MHCC97-H tumors; assay: In vivo antitumor effect, subcutaneous tumor model; details: nude mice
Procedure, shortened: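 Nude (T-cell-deficient) mice, aged 4–6 weeks, were injected subcutaneously with 1×10^6 MHCC97-H cells per animal. Treatment started 3–4 days after injection: sorafenib 2 mg/kg given orally every 2 days, ten doses over 21 days. Mice were then harvested and tumour volumes or weights measured. Inhibition rates were calculated from tumour volume or weight.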

[8] = system: MHCC97-L cells; assay: MTT assay, cell survival; type: cell-based; details: for IC50: MHCC97L
Procedure, shortened: as §1

[9] = system: MHCC97-H cells; assay: MTT assay, cell survival; type: cell-based; details: for IC50: Homo sapiens, MHCC97H
Procedure, shortened: as §1

[10] = system: MDR-related genes in MHCC97-H cells; assay: qPCR of MDR-related genes; type: cell-based; details: ARQ-197 at IC25 concentration
Procedure, shortened: as §2

[11] = Clearance of sorafenib in cultured cells by LC-MS/MS; type: in vitro ADME; details: human, HepG2 cells (cultured HCC cells), Half-life of sorafenib (t1/2)
Procedure, shortened: (§3)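 Cultured human HCC cells (with or without the co-treatment or siRNA named in the line) were exposed to sorafenib at 1 μmol/L for 12 hours, then harvested at set time points. Samples were extracted with acetonitrile, and the remaining sorafenib was quantified by LC-MS/MS. Half-life (t1/2) was calculated from the decline over time.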

[12] = as above; type: in vitro ADME; details: human, MHCC97-H cells (cultured HCC cells), Half-life of sorafenib (t1/2)
Procedure, shortened: as §3

[13] = system: subcutaneous MHCC97-H tumors; assay: Clearance of sorafenib in subcutaneous tumor by LC-MS/MS; type: in vivo, nude mice; details: PXR siRNA +siRNA
Procedure, shortened: (§4)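 Nude mice (T-cell deficient, 4–6 weeks) carried subcutaneous tumours grown from injected HCC cells; siRNA sequences were described in earlier work. Sorafenib solution was injected into the tumours, and tissue was harvested at set time points. Samples were extracted with acetonitrile, and residual sorafenib was quantified by LC-MS/MS. t1/2 was obtained by curve fitting.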

[14] = Clearance of sorafenib in cultured cells by LC-MS/MS; type: in vitro ADME; details: human, LM-3 cells (cultured HCC cells), Half-life of sorafenib (t1/2), LM-3 cultured cells
Procedure, shortened: as §3

[15] = system: subcutaneous LM-3 tumors; assay: Clearance of sorafenib in subcutaneous tumor by LC-MS/MS; type: in vivo, nude mice; details: LM-3 subcutaneous tumor, ETS-1 siRNA
Procedure, shortened: as §4

[16] = Clearance of sorafenib in cultured cells by LC-MS/MS; type: in vitro ADME; details: human, MHCC97-L cells (cultured HCC cells), Half-life of sorafenib (t1/2)
Procedure, shortened: as §3

In the case of `O=C1NC(=O)[C@@H](c2cn3c4c(cccc24)CCC3)[C@@H]1c1c[nH]c2ccccc12` [ARQ-197], the IC50 ([1]; Homo sapiens, L02, read-out: IC50 values) is reported as 7590 ± 780 nM, the IC25 values ([1]; L-02, MTT) is reported as 3440 ± 240 nM and the “expression of E-cadherin (mRNA)” value [2] is reported as “enhanced”. The “expression of N-cadherin (mRNA)” value [2] was “decreased”, the “expression of vimentin (mRNA)” value [2] was “decreased” and the IC25 values ([3]; HepG2, MTT) was 230 ± 70 nM. The “ICmax values (maximum action concentration)” value (shortened to “ICmax values”) ([3]; HepG2, MTT) was 9.55 ± 0.57 µmol/L, the IC50 ([3]; HepG2, read-out: IC50 values, HepG2, MTT) was 1990 ± 470 nM and the IC50 ([4]; LM3, read-out: IC50 values, LM-3, MTT) was 670 ± 160 nM. The IC25 values ([4]; LM-3, MTT) was 80 ± 20 nM, the “ICmax values” value ([4]; LM-3, MTT) was 4.62 ± 0.80 µmol/L and the “luciferase activity of DR3-Luc reporter” value [5] was “inhibited”. The “luciferase activity of EBS-Luc reporter” value [6] was “inhibited”, the “effect of ARQ-197 on the antitumor effect of sorafenib in vivo” value ([7]; 3 mg/kg ARQ-197 + 2 mg/kg sorafenib compared to sorafenib alone, MHCC97-H tumors) was “significantly enhanced the antitumor effect of sorafenib” and the “subcutaneous growth of MHCC97-H tumors” value ([7]; 3 mg/kg ARQ-197, oral, compared to vehicle controls) was “inhibited the subcutaneous growth of MHCC97-H tumors”. The IC25 values ([8]; MHCC97-L, MTT) was 1290 ± 520 nM, the IC50 ([8]; read-out: IC50 values, MHCC97-L, MTT) was 4630 ± 930 nM and the IC50 ([9]; read-out: IC50 values, MHCC97-H, MTT) was 760 ± 220 nM. The IC25 values ([9]; MHCC97-H, MTT) was 90 ± 10 nM, the “ICmax values” value ([9]; MHCC97-H, MTT) was 3.56 ± 0.65 µmol/L and the “expression of Cyp3a4 (mRNA)” value [10] was “decreased”. The “expression of Mdr-1 (mRNA)” value [10] was “decreased” and the “expression of Ugt1a9 (mRNA)” value [10] was “decreased”.

For `CNC(=O)c1cc(Oc2ccc(NC(=O)Nc3ccc(Cl)c(C(F)(F)F)c3)cc2)ccn1` [sorafenib], the half-life at 1 μmol/L ([11]; ARQ-197) was 12.5 ± 0.62 h, the half-life at 1 μmol/L ([11]; solvent control) was 9.62 ± 0.82 h and the IC50 ([3]; HepG2, read-out: IC50 values of sorafenib, HepG2, solvent control) was 1680 ± 420 nM. The IC50 ([4]; LM3, read-out: IC50 values of sorafenib, LM-3, solvent control) was 1290 ± 250 nM, the half-life at 1 μmol/L ([12]; ARQ-197) was 13.6 ± 0.65 h and the half-life at 1 μmol/L ([12]; ETS-1 siRNA) was 13.8 ± 0.84 h. The half-life at 1 μmol/L ([12]; ETS-1 siRNA +ARQ-197) was 13.5 ± 0.23 h, the half-life at 1 μmol/L ([12]; PXR siRNA) was 17.7 ± 0.91 h and the half-life at 1 μmol/L ([12]; PXR siRNA +siRNA) was 17.6 ± 0.88 h. For the same compound, the half-life at 1 μmol/L ([12]; solvent control) was 9.08 ± 0.43 h, the “Half-life of sorafenib (t1/2)” value [13] was 40.13 ± 0.83 h and the half-life at 1 μmol/L ([14]; ARQ-197) was 14.4 ± 0.67 h. It also gave a half-life at 1 μmol/L ([14]; ETS-1 siRNA) of 15.6 ± 0.46 h, a half-life at 1 μmol/L ([14]; ETS-1 siRNA +ARQ-197) of 15.2 ± 0.18 h and a half-life at 1 μmol/L ([14]; PXR siRNA) of 18 ± 0.25 h. The half-life at 1 μmol/L ([14]; PXR siRNA +siRNA) was 18.4 ± 0.67 h, the half-life at 1 μmol/L ([14]; solvent control) was 9.93 ± 0.57 h and the “Half-life of sorafenib (t1/2)” value [15] was 39.45 ± 0.74 h. It also gave an IC50 ([8]; read-out: IC50 values of sorafenib, MHCC97-L, ARQ-197) of 970 ± 390 nM, an IC50 ([8]; read-out: IC50 values of sorafenib, MHCC97-L, solvent control) of 2730 ± 400 nM and a half-life at 1 μmol/L ([16]; ARQ-197) of 12.6 ± 0.18 h. It also gave a half-life at 1 μmol/L ([16]; solvent control) of 10.2 ± 0.51 h and an IC50 ([9]; read-out: IC50 values of sorafenib, MHCC97-H, solvent control) of 1390 ± 460 nM.
